Hits are enriched below; roughly 2.4% of the tested compounds scored in any of these assays.
Myeloid diff 2: promotes myeloid progenitor differentiation. ER-HoxA9 myeloid progenitors, lysozyme-GFP differentiation, flow cytometry. calls only at 10 µM. hit rate 1% among 360,000;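 active = normalized GFP-positive differentiation at or above the plate's own cutoff, the solvent-only control mean plus 3 SD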;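 also: cells exposed to compound for four days before flow analysis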
NRP1-CendR mod: alters CendR peptide binding to human NRP-1; FAM-RPARPAR peptide binding to NRP-1, fluorescence polarization; inhibition, % at 25 µM; hit rate 0.85% among 360,000; AID 602438;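 active = inhibition or corrected inhibition above about 18%, plus a signal ratio from 0.5 to 1.5, limit read from the data, passing the limit was not always enough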
MT1-MMP act inh: inhibitors of human MT1-MMP activation; HT1080 RFP-PRO-GFP cells, GFP/RFP ratio fluorescence, overnight; percent of plate control window, DMSO zero; GFP/RFP ratio change, % at 20 µM; hit rate 0.061% among 360,000; AID 651647;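 active = GFP/RFP ratio change of at least 30% with cell ATP level not reduced by more than half and red fluorescence within 50% of control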
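Material – HT1080 RFP-PRO-GFP cells · Control set – DMSO wells and RFP-L50D-GFP cells · Incubation – overnight cell settling, then overnight compound exposure, 37 °C, 5% CO2 · Compound dosing – single-point 20 µM compound, 1% DMSO · Read-out – GFP/RFP fluorescence ratio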
SENP1 FRET inh: blocks the human SENP1 SUMO protease catalytic domain | Q9P0U3 | recombinant SENP1 catalytic domain, CyPet-SUMO1-YPet FRET cleavage | inhibition, % at 10 µM | hit rate 0.21% among 360,000;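 active = inhibition at least 30% at 10 µM, raw YFP signal under a set limit, fluorescence ratio 0.5 to 1.5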;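 also: 0% = enzyme with DMSO and 100% = no enzyme wells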
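system = hSENP1 catalytic domain, recombinant | reagent = SFCypet-SUMO1-SFYpet substrate at 25 nM | doses = one dose per compound, 10 µM, 0.5% DMSO | incubation = enzyme reaction for 50 min at room temperature, dark | measured by = FRET, CFP and YFP emission | controls = no-enzyme low, enzyme-DMSO high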
DAGLB inhibitor: blocks human DAGLB lipase activity; Q8NCG7; HEK293T DAGLB membrane lysate, EnzChek fluorogenic substrate; inhibition, % at 5.17 µM; hit rate 0.059% among 340,000; in the data active = inhibition above about 34%;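 also: 0% = enzyme with vehicle and 100% = wells lacking enzyme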
Target sequence (Q8NCG7 whole entry, looked up): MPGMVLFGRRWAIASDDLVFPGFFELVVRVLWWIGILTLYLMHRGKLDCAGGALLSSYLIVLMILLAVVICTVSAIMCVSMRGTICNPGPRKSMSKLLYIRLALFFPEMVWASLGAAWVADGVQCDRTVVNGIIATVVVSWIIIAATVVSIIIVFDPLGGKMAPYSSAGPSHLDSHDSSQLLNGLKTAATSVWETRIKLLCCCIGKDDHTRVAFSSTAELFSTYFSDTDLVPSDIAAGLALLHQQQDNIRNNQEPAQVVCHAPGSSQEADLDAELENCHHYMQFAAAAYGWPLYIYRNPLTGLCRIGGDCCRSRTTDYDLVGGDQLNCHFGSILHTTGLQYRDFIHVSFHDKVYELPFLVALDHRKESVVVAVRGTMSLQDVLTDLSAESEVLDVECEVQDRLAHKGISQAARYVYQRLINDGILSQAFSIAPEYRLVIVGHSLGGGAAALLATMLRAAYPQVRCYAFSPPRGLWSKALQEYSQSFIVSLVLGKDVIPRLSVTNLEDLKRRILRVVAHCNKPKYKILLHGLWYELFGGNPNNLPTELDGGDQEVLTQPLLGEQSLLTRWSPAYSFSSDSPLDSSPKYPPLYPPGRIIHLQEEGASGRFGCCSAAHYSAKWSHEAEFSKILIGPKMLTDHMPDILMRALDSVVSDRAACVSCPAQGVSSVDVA
beta cell repl: inducers of beta-cell replication in MIN6 cells. MIN6 cells proliferation, ATPlite luminescence, 48 h; cells starved in 0.2% serum; 100% = growth in 10% serum. proliferation, % at 10 µM. hit rate 0.29% among 330,000. AID 2380;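 active = compounds whose signal lies at least 3.5 SD above the mean of all wells on their plate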;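 also: 0% = DMSO-treated cells in low-serum medium and 100% = 10% serum control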
Myeloid diff CP1: myeloid differentiation induction. shares compounds with Myeloid diff 2. ER-HoxA9 myeloid progenitors, GFP/Mac1 double-positive flow. calls only. hit rate 2% among 2,300;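 active = share of green or green-and-red cells above 9 and 9% in run 1 or 4 and 3% in run 2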
GFP autofluor: compound fluorescence in myeloid differentiation counter-screen | shares compounds with Myeloid diff 2 | hit rate 7.4% among 2,300 | ER-HoxA9 myeloid progenitors, no estrogen, GFP autofluorescence flow cytometry; vehicle wells 0%, positive control 100% | fluorescence response, % (no concentration beside the values);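 active = over 5% cells positive for green fluorescent reporter, or over 2% positive for both it and APC stain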;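 also: range taken on the double positive population between DMSO and positive control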
Active calls of the source: *; i = inactive; ? = inconclusive; . = not tested or not shown; + = active, no number.

SMILES	Myeloid diff 2	NRP1-CendR mod	MT1-MMP act inh	SENP1 FRET inh	DAGLB inhibitor	beta cell repl	Myeloid diff CP1	GFP autofluor
Oc1cccc(Nc2nc(O)c(/C=C3\C=Nc4ccccc43)s2)c1	+	-46	-159	-35	0	-6	i	0
CN1CCc2c(sc(/N=C/c3cccs3)c2C(N)=O)C1	i	-69	-48	-22	-4	0	i	0
CC(C)c1ccc(/C=C(\c2nc3ccccc3[nH]2)S(=O)(=O)c2ccccc2)cc1	+	-6	-22	-3	-2	-6	i	0
CCN(CC)CCN(C(=O)/C=C/c1cccs1)c1nc2ccc(F)cc2s1	i	14	-1	0	-13	-7	.	.
CCOC(=O)C1=C(c2ccccc2)N=c2s/c(=C\c3cccc(O)c3)c(=O)n2C1c1cccs1 (stereo unspecified)	i	0	-30	-9	-8	-4	.	.
CCc1sc(NC(=O)CCC(=O)O)nc1-c1cc2ccccc2oc1=O	i	8	0	-2	0	2	.	.
O=C1C=C(c2ccc3c(c2)OCO3)C[C@@H](c2ccc3c(c2)OCO3)C1	i	0	6	0	-3	-1	.	.
Nc1nccc(NCCSCc2ccccc2)n1	+	-11	4	-1	0	.	i	0
Cc1nc2c(oc3ccccc32)c(=O)o1	+	14	-1	-9	1	0	i	0
COc1ccc(-n2c(C)nnc2SCC(=O)N2C(C)CCCC2C)cc1 (stereo unspecified)	+	5	-1	-3	0	-4	i	0
CC1CCN(S(=O)(=O)c2ccc(C(C)C)cc2)CC1	+	19	0	1	-14	-2	i	41*
Cc1cc(C(=O)CN2c3cccc4cccc(c34)S2(=O)=O)c(C)n1C	?	2	-3	-9	0	-6	.	.
O=C1NC(=S)N(C(=O)c2ccc(F)cc2)/C1=C/c1ccccc1	+	-218	-295	50	7	0	i	2
CC(C)C1(C2CCCC2)NC(=O)NC1=O (stereo unspecified)	i	2	0	1	0	.	.	.
O=C(CNC(=O)OCc1ccccc1)NC1CCCCCCC1	+	-1	-4	1	2	-1	i	0
N#CC1C(=O)NC(=O)CC12CCCCC2 (stereo unspecified)	i	-6	0	2	0	.	i	0
NC(=O)COC(=O)[C@H](Cc1c[nH]c2ccccc12)NC(=O)c1ccc(F)cc1	i	5	-2	0	-2	0	.	.
Cc1ccc([C@H]2C[C@@H](O)[C@H](n3cc(COC(=O)c4ccccc4)nn3)CN2Cc2cccs2)cc1	i	0	1	1	-4	.	i	0
CNc1cncc(-c2cc(OC)c(OC)c(OC)c2)n1	i	-10	-1	-12	.	.	.	.
Cc1c(N2C(=O)/C(=C/c3ccccc3)SC2=S)c(=O)n(-c2ccccc2)n1C	i	-1	3	0	0	-1	.	.
c1ccc(Cn2ncc3c(NCc4ccco4)ncnc32)cc1	i	-15	-1	0	3	-2	i	0
CN(CC(=O)NC(=O)NC1CCCCC1)CC(=O)Nc1ccccc1C(F)(F)F	i	5	0	1	-1	.	.	.
CCOC(=O)Cc1csc(SCC(=O)Nc2oc(C)c3c(C)n[nH]c(=O)c23)n1	i	6	-12	-8	-3	-2	.	.
CC(OC(=O)/C=C/c1ccc2ccccc2n1)C(=O)Nc1ccc(S(N)(=O)=O)cc1 (stereo unspecified)	i	-28	-10	-1	4	2	i	0
Cc1cc(N2CCN(C(=O)c3[nH]c(C(F)(F)F)nc3-c3ccccc3)CC2)c2ccccc2n1	i	-4	-7	0	.	.	i	82*
SMILES	Myeloid diff 2	NRP1-CendR mod	MT1-MMP act inh	SENP1 FRET inh	DAGLB inhibitor	beta cell repl	Myeloid diff CP1	GFP autofluor
CN(c1ccc(C(=O)N2CCN(Cc3ccc4c(c3)OCO4)CC2)cc1)S(=O)(=O)c1ccccc1	i	-4	-7	-2	1	-3	.	.
O=C1CCC[C@@H]2C[C@@]3(C[C@@H]4CCN1[C@H]24)Nc1cc(Cl)ccc1NC3=NC1CCCCC1	i	-7	2	5	5	.	.	.
Cc1ccc(N2C=Nc3ccc(C)c4nc(C)cc2c34)cc1	i	12	-4	-20	-1	-1	.	.
O=C(Nc1cccc(S(=O)(=O)C(F)(F)F)c1)[C@@H]1O[C@H](CO)[C@@H](O)[C@H]1O	i	3	0	1	.	.	.	.
CC1CCCN(S(=O)(=O)c2cc3c4c(c2)CCN4C(=O)CC3)C1 (stereo unspecified)	i	5	2	-1	1	-1	.	.
Cc1cc(C)nc(N2CCN(S(=O)(=O)c3ccc(F)cc3)CC2)n1	i	0	-6	-3	-5	-3	.	.
O=C(NCc1ccc(CNC(=O)c2ccco2)cc1)c1ccco1	i	-5	-3	1	3	-4	.	.
CCCCn1c(N)c(N(CC(C)C)C(=O)c2cc(=O)[nH]c3ccccc23)c(=O)[nH]c1=O	i	3	-4	-5	2	3	.	.
CC(C)c1ccc(NC(=O)Cn2nnc(C(=O)NCc3ccco3)c2N)cc1	i	10	1	0	-3	3	.	.
CCc1ccc(C(=O)C(C)OC(=O)Cn2[nH]c(=O)c3ccccc3c2=O)cc1 (stereo unspecified)	i	-7	-1	3	-4	-1	.	.
Cc1ccc(C(=O)COC(=O)[C@@H](NC(=O)c2ccco2)C(C)C)s1	+	5	0	1	0	-6	i	0
O=C1CN(C(=O)COC(=O)c2cccs2)c2ccccc2N1	i	3	0	-7	-1	3	.	.
COc1cccc(NC(=S)Nc2cccc3ccccc23)c1	i	4	0	-8	1	-8	i	0
Cc1cc(NC(=O)CSc2c[nH]c3ccccc23)no1	i	9	0	1	-1	1	.	.
CC(C)Cn1c(N)c(C(=O)COC(=O)c2cnccn2)c(=O)n(C)c1=O	+	-22	-1	-13	-2	-3	i	1

Bioassay records as filed in PubChem BioAssay.
